Assay results from paper PMC6774857 (Cell calcium, 2019).
Read-outs that look alike come from different tables or passages of the source. Each block holds one compound with its values, some of them ahead of it.

What was measured:
[1] = biological target: sea urchin NAADP receptor; settings: sea urchin egg homogenates, cited from earlier work
[2] = system: sea urchin NAADP receptor; assay: Ca2+ release from sea urchin egg homogenates; assay type: biochemical, Strongylocentrotus purpuratus
Summary of the method: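 Ca2+ release measured in Strongylocentrotus purpuratus egg homogenate after adding test compound.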

SKBR3 cells = assay: Microinjection of SKBR3 cells with GCaMP6M confocal Ca2+ imaging; assay type: cell-based, human; settings: for EC50 of fold-change in the intensity of the Ca2+ signal: SKBR3 cells transfected with TPC2 and GCaMP6M, concentration in the micropipette
[3] = biological target: sea urchin NAADP receptor; assay: Competition-binding assay with [32P]-NAADP in sea urchin egg extracts; set-up: species or system Strongylocentrotus purpuratus; settings: read-out: IC50 competition with [32P]-NAADP
[4] = biological target: T1, 23 kDa NAADP binding protein(s) (Homo sapiens, UniProt Q9H910); settings: Jurkat cell extracts, 23 kDa band
T1 sequence (Q9H910 1-190): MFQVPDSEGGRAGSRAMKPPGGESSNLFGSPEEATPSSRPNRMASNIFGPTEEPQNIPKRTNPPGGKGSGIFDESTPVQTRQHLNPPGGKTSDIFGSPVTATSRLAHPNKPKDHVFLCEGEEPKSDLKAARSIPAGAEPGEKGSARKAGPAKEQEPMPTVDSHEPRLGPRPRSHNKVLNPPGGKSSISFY

[5] = Solubility in buffered water; assay type: physicochemical
U2OS cells = settings: cited from earlier work
ascidian oocytes = settings: read-out: EC50 of Ca2+ mobilization; cited from earlier work
[6] = biological target: sea urchin NAADP receptor; assay type: biochemical, Strongylocentrotus purpuratus; settings: read-out: IC50 for desensitization; data not shown

Compound: 5-(3-(t-Boc-amino)-propyl)-NAADP [compound 3]
- EC50 (agonist) ([1]; previously synthesized and tested): micromolar range

- Calcium released, % of the amount of calcium released by 10 μM NAADP ([2]; at 1 mM): 18%
- Release of Ca2+ from sea urchin egg homogenates ([2]; concentrations less than 100 μM): did not elicit release
- EC50 of fold-change in the intensity of the Ca2+ signal (SKBR3 cells): 173 nM
- IC50 [3]: 6000 nM
Compound: 5-[3-(3-Azido-5-(azidomethyl)benzamido)propyl]-NAADP [AIOC-NAADP]
- Potency relative to 9 (SKBR3 cells; microinjection into cultured human cells, 9 data ref 56): approximately 10 fold

Compound: NC(=O)c1ccc[n+]([C@H]2O[C@@H](COP(=O)([O-])OP(=O)(O)OC[C@H]3O[C@@H](n4cnc5c(N)ncnc54)[C@H](OP(=O)(O)O)[C@@H]3O)[C@H](O)[C@@H]2O)c1 [NADP]
- Fold higher concentrations required for similar protection compared with NAADP [4]: 40 fold

- Solubility ([5]; buffered water at pH 4.5): low solubility
- Solubility ([5]; higher pH (pH ≥ 5)): completely soluble
Compound: [N-]=[N+]=NCc1cc(N=[N+]=[N-])cc(C(=O)NCCCc2cncc(C(=O)O)c2)c1 [compound 4, 5-(3-(3-Azido-5-(azidomethyl)benzamido)propyl) nicotinic acid]

Compound: C#Cc1nc2c(N)ncnc2n1C1OC(COP(=O)(O)OP(=O)(O)OC[C@H]2O[C@@H]([n+]3cc(N=[N+]=[N-])cc(C(=O)[O-])c3)[C@H](O)[C@@H]2O)C(O)C1OP(=O)(O)O (some centres unmarked) [compound 9, 5-azido-8-ethynyl-NAADP]
- Activity when microinjected into cultured human U2OS cells (U2OS cells): active at low concentration

Compound: nicotinic acid adenine dinucleotide phosphate [NAADP]
- EC50 (ascidian oocytes): 10 to 50 nM
- EC50 ([1]; read-out: EC50 of Ca2+ mobilization): 10 to 50 nM
- EC50 of fold-change in the intensity of the Ca2+ signal (SKBR3 cells): 22 nM
- IC50 [6]: 0.3 nM
